The source made the active and inactive calls. The calls are words filed in the database; no cut-off is given here. Numbered stars: 1 amine (or outer) side, 2 acyl side, 3 side chain; on linkers, the order of the positions; unused ones are H or OH. Square brackets hold non-standard residues; d marks the D form. Peptide text beside a SMILES is read from it. X1 = Nc1ncnc2c1ncn2[C@@H]1O[C@H](CSCCCN(CC(=O)[*:2])[*:1])[C@@H](O)[C@H]1O; Nlys = NCCCCNCC(=O)O
How the values were obtained:
[1] = target: T1, N-terminal Xaa-Pro-Lys N-methyltransferase 1 (Homo sapiens) (UniProt Q9BV86); assay: Substrate activity at NTMT1 (unknown origin) assessed as compound methylation at 10 uM incubated overnight by MALDI-MS methylation assay
T1 sequence (whole entry): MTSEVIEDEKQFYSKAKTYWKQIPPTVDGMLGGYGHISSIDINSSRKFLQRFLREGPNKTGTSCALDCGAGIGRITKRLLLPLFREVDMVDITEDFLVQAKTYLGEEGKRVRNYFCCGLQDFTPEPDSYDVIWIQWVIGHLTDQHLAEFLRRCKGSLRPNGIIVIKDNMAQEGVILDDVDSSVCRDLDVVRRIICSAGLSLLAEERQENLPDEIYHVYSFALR
Method in brief: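 Compound (10 µM) incubated overnight at 37 °C with 0.1 µM NTMT1 and 3 µM SAM in 20 mM Tris pH 7.5, 50 mM KCl. Quenched 1:1 with 20 mM NH4H2PO4, 0.4% TFA in 1:1 acetonitrile/water. Methylated compound detected by MALDI-MS with 2,5-dihydroxybenzoic acid matrix.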

[2] = target: N-terminal Xaa-Pro-Lys N-methyltransferase 2 (Homo sapiens, UniProt Q5VVY1); assay: Binding affinity to […] (unknown origin) by ITC assay
N-terminal Xaa-Pro-Lys N-methyltransferase 2, sequence (Q5VVY1 whole entry): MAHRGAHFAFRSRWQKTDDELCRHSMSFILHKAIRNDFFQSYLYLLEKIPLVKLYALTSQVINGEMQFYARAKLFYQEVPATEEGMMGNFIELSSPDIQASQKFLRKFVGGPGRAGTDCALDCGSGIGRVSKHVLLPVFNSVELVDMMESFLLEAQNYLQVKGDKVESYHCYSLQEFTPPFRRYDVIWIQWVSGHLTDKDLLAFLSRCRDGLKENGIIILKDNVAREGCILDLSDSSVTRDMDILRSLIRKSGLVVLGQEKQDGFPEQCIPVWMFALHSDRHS
Method in brief: (§1)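 Purified NTMT1 or NTMT2 at 30–50 μM in the cell; compound at 0.5–1 mM in the same buffer, titrated in as 26 injections of 10 μl spaced 180 s. Data fitted to a one-site or two-site binding model.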

[3] = target: T2, N-terminal Xaa-Pro-Lys N-methyltransferase 1 (Homo sapiens, UniProt Q9BV86); assay: Binding affinity to NTMT1 (unknown origin) assessed as binding constant Kd1 by ITC assay; method in brief: as §1
T2 sequence (Q9BV86 whole entry): T1 sequence (whole entry)

[4] = target: T2, N-terminal Xaa-Pro-Lys N-methyltransferase 1; assay: Binding affinity to NTMT1 (unknown origin) assessed as binding constant Kd2 by ITC assay; method in brief: as §1
[5] = target: T2, N-terminal Xaa-Pro-Lys N-methyltransferase 1; assay: Inhibition of NTMT1 (unknown origin) pre-incubated for 10 mins before GPKRIA peptide substrate addition by SAHH coupled fluorescence assay
Method in brief: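 Inhibitor at 0.15 nM–10 μM, preincubated 10 min. Reaction started with 0.5 μM GPKRIA (Km). Fluorescence read at ex 400/em 465 nm; IC50 derived.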

[6] = target: T2, N-terminal Xaa-Pro-Lys N-methyltransferase 1; assay: Time dependent inhibition of NTMT1 (unknown origin) pre-incubated for 120 mins before GPKRIA peptide substrate addition by SAHH coupled fluorescence assay based Morrison's quadratic equation analysis
[7] = target: T2, N-terminal Xaa-Pro-Lys N-methyltransferase 1; assay: Time dependent inhibition of NTMT1 (unknown origin) pre-incubated for 30 mins before GPKRIA peptide substrate addition by SAHH coupled fluorescence assay based Morrison's quadratic equation analysis
[8] = target: T2, N-terminal Xaa-Pro-Lys N-methyltransferase 1; assay: Time dependent inhibition of NTMT1 (unknown origin) pre-incubated for 10 mins before GPKRIA peptide substrate addition by SAHH coupled fluorescence assay based Morrison's quadratic equation analysis
[9] = target: T2, N-terminal Xaa-Pro-Lys N-methyltransferase 1; assay: Time dependent inhibition of NTMT1 (unknown origin) pre-incubated for 90 mins before GPKRIA peptide substrate addition by SAHH coupled fluorescence assay based Morrison's quadratic equation analysis
[10] = target: T2, N-terminal Xaa-Pro-Lys N-methyltransferase 1; assay: Time dependent inhibition of NTMT1 (unknown origin) pre-incubated for 60 mins before GPKRIA peptide substrate addition by SAHH coupled fluorescence assay based Morrison's quadratic equation analysis
[11] = target: T2, N-terminal Xaa-Pro-Lys N-methyltransferase 1; assay: Inhibition of NTMT1 (unknown origin) pre-incubated for 10 mins before GPKRIA peptide substrate addition and measured after 20 mins by MALDI-MS methylation assay
[12] = target: Adenosylhomocysteinase (Homo sapiens) (UniProt P23526); assay: Inhibition of SAHH (unknown origin) at 30 uM relative to control
Adenosylhomocysteinase (Homo sapiens), sequence (P23526 2-432 limits assumed): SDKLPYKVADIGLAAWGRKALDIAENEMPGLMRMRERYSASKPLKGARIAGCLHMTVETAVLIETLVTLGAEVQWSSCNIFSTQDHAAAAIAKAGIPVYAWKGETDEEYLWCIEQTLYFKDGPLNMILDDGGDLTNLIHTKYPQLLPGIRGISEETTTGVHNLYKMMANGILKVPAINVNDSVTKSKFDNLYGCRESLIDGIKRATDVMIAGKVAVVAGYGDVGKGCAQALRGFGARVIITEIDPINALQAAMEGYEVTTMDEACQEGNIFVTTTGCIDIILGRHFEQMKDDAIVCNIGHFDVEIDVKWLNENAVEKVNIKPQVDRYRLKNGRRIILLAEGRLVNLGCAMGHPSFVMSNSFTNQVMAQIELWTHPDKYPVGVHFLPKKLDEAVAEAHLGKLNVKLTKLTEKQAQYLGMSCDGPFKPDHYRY

[13] = target: T3, Histone-lysine N-methyltransferase EHMT2 (Homo sapiens) (UniProt Q96KQ7); assay: Inhibition of G9a (unknown origin) at 100 uM
T3 sequence (whole entry): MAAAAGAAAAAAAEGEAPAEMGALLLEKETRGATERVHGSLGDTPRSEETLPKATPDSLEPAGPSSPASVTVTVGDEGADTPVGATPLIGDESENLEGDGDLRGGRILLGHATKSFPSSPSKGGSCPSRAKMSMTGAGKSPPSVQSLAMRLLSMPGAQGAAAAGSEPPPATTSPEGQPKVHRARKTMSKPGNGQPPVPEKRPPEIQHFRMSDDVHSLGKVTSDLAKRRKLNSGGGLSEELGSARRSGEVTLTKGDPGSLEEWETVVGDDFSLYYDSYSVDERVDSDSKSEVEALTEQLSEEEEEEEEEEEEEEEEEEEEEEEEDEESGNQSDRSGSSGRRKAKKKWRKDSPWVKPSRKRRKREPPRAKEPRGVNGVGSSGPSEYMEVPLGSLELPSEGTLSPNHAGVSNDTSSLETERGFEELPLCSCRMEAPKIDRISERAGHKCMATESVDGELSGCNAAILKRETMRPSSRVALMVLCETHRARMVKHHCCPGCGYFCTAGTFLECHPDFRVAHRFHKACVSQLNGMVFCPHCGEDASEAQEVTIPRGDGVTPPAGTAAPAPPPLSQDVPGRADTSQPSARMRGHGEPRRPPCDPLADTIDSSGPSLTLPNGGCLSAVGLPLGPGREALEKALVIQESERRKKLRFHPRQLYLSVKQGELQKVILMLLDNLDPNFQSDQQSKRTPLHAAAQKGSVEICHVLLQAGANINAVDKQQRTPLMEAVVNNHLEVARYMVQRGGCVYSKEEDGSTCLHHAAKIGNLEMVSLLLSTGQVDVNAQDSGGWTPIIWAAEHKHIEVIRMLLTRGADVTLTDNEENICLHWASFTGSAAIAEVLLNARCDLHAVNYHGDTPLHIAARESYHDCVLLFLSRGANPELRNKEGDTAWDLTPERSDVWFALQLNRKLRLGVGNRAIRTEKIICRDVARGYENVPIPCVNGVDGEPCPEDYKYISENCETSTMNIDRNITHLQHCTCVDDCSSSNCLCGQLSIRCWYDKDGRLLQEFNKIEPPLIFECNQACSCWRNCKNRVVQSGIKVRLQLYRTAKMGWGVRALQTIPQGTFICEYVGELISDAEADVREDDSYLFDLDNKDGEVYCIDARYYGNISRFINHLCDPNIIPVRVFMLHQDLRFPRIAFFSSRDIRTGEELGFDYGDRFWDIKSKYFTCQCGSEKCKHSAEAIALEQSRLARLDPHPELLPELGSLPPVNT

[14] = target: Protein arginine N-methyltransferase 3 (Homo sapiens) (UniProt O60678); assay: Inhibition of PRMT3 (unknown origin) at 30 uM pre-incubated for 10 mins before H4-21 peptide addition in presence of SAM relative to control
Protein arginine N-methyltransferase 3 (Homo sapiens), sequence (O60678 2-531 limits assumed): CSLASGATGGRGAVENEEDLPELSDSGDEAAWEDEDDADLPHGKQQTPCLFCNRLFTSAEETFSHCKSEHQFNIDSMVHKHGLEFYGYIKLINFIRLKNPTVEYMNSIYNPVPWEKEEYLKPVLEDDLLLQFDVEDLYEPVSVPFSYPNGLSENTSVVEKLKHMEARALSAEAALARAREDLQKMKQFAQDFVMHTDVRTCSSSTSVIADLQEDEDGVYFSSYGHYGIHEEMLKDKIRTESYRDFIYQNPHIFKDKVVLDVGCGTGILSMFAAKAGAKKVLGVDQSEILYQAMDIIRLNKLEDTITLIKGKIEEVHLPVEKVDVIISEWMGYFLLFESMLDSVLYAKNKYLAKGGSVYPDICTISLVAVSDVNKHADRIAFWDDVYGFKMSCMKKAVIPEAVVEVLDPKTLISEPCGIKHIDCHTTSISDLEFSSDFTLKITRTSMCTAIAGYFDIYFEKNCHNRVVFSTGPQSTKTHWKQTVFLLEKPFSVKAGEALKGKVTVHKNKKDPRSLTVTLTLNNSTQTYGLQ

[15] = target: Protein arginine N-methyltransferase 1 (Homo sapiens) (UniProt Q99873); assay: Inhibition of PRMT1 (unknown origin) at 30 uM relative to control
Protein arginine N-methyltransferase 1 (Homo sapiens), sequence (Q99873 whole entry, looked up): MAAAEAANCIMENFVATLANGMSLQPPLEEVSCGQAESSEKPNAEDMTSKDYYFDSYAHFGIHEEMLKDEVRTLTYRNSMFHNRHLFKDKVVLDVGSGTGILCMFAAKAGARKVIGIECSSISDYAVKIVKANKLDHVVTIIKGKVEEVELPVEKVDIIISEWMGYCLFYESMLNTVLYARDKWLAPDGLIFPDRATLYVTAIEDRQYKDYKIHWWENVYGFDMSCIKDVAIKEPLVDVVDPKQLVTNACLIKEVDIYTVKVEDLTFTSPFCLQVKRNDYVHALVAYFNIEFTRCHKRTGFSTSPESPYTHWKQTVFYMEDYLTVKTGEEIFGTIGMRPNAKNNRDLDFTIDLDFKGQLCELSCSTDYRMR

[16] = target: T4, Nicotinamide N-methyltransferase (Homo sapiens) (UniProt P40261); assay: Inhibition of NNMT (unknown origin) at 100 uM
T4 sequence (whole entry): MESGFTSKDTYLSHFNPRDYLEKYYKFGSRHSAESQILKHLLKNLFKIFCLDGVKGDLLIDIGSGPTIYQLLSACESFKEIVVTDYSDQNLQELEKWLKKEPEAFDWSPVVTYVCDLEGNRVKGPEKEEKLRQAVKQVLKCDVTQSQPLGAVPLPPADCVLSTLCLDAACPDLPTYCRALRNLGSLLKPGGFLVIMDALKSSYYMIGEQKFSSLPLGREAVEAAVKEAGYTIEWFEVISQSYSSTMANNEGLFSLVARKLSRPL

[17] = test system: Trypanosoma brucei; assay: Inhibition of Trypanosoma brucei PRMT7 at 30 uM relative to control
[18] = target: T5, Histone-lysine N-methyltransferase SETD7 (Homo sapiens) (UniProt Q8WTS6); assay: Inhibition of SETD7 (unknown origin) at 100 uM
T5 sequence (whole entry): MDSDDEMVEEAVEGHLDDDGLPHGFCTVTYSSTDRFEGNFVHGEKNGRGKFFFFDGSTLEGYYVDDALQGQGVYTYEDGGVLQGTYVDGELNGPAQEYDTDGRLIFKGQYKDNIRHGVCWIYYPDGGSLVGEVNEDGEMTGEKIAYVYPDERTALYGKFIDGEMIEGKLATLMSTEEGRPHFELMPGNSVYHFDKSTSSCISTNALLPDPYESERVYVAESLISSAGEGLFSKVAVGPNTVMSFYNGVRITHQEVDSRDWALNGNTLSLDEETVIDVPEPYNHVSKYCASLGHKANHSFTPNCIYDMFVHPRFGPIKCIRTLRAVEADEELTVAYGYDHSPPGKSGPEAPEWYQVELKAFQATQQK

SMILES: CC[C@H](C)[C@H](NC(=O)[C@H](CCCNC(=N)N)NC(=O)[C@H](CCCCN)NC(=O)[C@@H]1CCCN1C(=O)CNCCCCN)C(=O)N[C@@H](C)C(N)=O (H-[Nlys]PKRIA-NH2)
- Activity [1]: Active

SMILES: CC[C@H](C)[C@H](NC(=O)[C@H](CCCNC(=N)N)NC(=O)[C@H](CCCCN)NC(=O)[C@@H]1CCCN1C(=O)CNCCCCCN(CC[C@H](N)C(=O)O)C[C@H]1O[C@@H](n2cnc3c(N)ncnc32)[C@H](O)[C@@H]1O)C(=O)N[C@@H](C)C(N)=O
- Kd [2]: Not Active
- Kd [3]: 1600 nM
- Kd [4]: 480 nM
- IC50 [5]: Not Active

SMILES: N=C(N)NCCC[C@H](NC(=O)[C@H](CCCCN)NC(=O)[C@@H]1CCCN1C(=O)CNCCCN(CC[C@H](N)C(=O)O)C[C@H]1O[C@@H](n2cnc3c(N)ncnc32)[C@H](O)[C@@H]1O)C(N)=O
- IC50 ([5]; read-out: IC50): 200 nM

SMILES: CC[C@H](C)[C@H](NC(=O)[C@H](CCCNC(=N)N)NC(=O)[C@H](CCCCN)NC(=O)[C@@H]1CCCN1C(=O)CNCCCCNCC[C@H](N)C(=O)O)C(=O)N[C@@H](C)C(N)=O
- Activity [1]: Active

SMILES: CC[C@H](C)[C@H](NC(=O)[C@H](CCCNC(=N)N)NC(=O)[C@H](CCCCN)NC(=O)[C@@H]1CCCN1C(=O)CNCCN(CC[C@H](N)C(=O)O)C[C@H]1O[C@@H](n2cnc3c(N)ncnc32)[C@H](O)[C@@H]1O)C(=O)N[C@@H](C)C(N)=O
- Kd [2]: Not Active
- Ki [6]: 5.4 nM
- Kd [3]: 980 nM
- Ki [7]: 6.8 nM
- Ki [8]: 99 nM
- Ki [9]: 4.9 nM
- Kd [4]: 46.7 nM
- Ki [10]: 8.2 nM
- IC50 ([5]; read-out: IC50): 260 nM

SMILES: NCCCCN(CC[C@H](N)C(=O)O)C[C@H]1O[C@@H](n2cnc3c(N)ncnc32)[C@H](O)[C@@H]1O
- IC50 ([5]; read-out: IC50): > 10000 nM

SMILES: N=C(N)NCCC[C@H](NC(=O)[C@H](CCCCN)NC(=O)[C@@H]1CCCN1C(=O)CNCCN(CC[C@H](N)C(=O)O)C[C@H]1O[C@@H](n2cnc3c(N)ncnc32)[C@H](O)[C@@H]1O)C(N)=O
- IC50 ([5]; read-out: IC50): 320 nM

SMILES: CC[C@H](C)[C@H](NC(=O)[C@H](CCCNC(=N)N)NC(=O)[C@H](CCCCN)NC(=O)[C@@H]1CCCN1C(=O)CNCCCSC[C@H]1O[C@@H](n2cnc3c(N)ncnc32)[C@H](O)[C@@H]1O)C(=O)N[C@@H](C)C(N)=O (H-[X1]PKRIA-NH2)
- Activity [1]: Active

SMILES: CC[C@H](C)[C@H](NC(=O)[C@H](CCCNC(=N)N)NC(=O)[C@H](CCCCN)NC(=O)[C@@H]1CCCN1C(=O)CNCCCN(CC[C@H](N)C(=O)O)C[C@H]1O[C@@H](n2cnc3c(N)ncnc32)[C@H](O)[C@@H]1O)C(=O)N[C@@H](C)C(N)=O
- Kd [2]: Not Active
- Ki [6]: 1.3 nM
- Kd [3]: 2400 nM
- Ki [7]: 2.4 nM
- Ki [8]: 41 nM
- Ki [9]: 2.5 nM
- Kd [4]: 41 nM
- Ki [10]: 0.78 nM
- IC50 ([5]; read-out: IC50): 130 nM

SMILES: Nc1ncnc2c1ncn2[C@@H]1O[C@H](CNCC[C@H](N)C(=O)O)[C@@H](O)[C@H]1O
- IC50 [11]: > 10000 nM

SMILES: CC[C@H](C)[C@H](NC(=O)[C@H](CCCNC(=N)N)NC(=O)[C@H](CCCCN)NC(=O)[C@@H]1CCCN1C(=O)CNCCCCN(CC[C@H](N)C(=O)O)C[C@H]1O[C@@H](n2cnc3c(N)ncnc32)[C@H](O)[C@@H]1O)C(=O)N[C@@H](C)C(N)=O
- inhibition [12]: < 50%
- Kd [2]: Not Active
- Ki [6]: 0.13 nM
- Kd [3]: 310 nM
- inhibition [13]: inactive
- Ki [7]: 0.49 nM
- inhibition [14]: < 50%
- inhibition [15]: < 50%
- Ki [8]: 15 nM
- Ki [9]: 0.62 nM
- Kd [4]: 2.47 nM
- Ki [10]: 0.73 nM
- inhibition [16]: inactive
- inhibition [17]: < 50%
- IC50 ([5]; read-out: IC50): 82 nM
- inhibition [18]: inactive

SMILES: N=C(N)NCCC[C@H](NC(=O)[C@H](CCCCN)NC(=O)[C@@H]1CCCN1C(=O)CNCCCCN(CC[C@H](N)C(=O)O)C[C@H]1O[C@@H](n2cnc3c(N)ncnc32)[C@H](O)[C@@H]1O)C(N)=O
- IC50 ([5]; read-out: IC50): 84 nM

Reference: ChEMBL document CHEMBL4619776, “Probing the Plasticity in the Active Site of Protein N-terminal Methyltransferase 1 Using Bisubstrate Analogues” (J Med Chem, 2020)
